The source of these data is ChEMBL document CHEMBL1150355, “Design and evaluation of a novel series of 2,3-oxidosqualene cyclase inhibitors with low systemic exposure, relationship between pharmacokinetic properties and ocular toxicity” (Bioorg Med Chem, 2008).

The source made the active and inactive calls. The calls are words filed in the database; no cut-off is given here.

The test system of series [1] is Rattus norvegicus. Kind of series: Induction of neosynthetized 2,3 mono-epoxysqualene synthesis in OFA rat liver at 2 mg/kg, po after 3 hrs relative to BIBB 515. It is filed as functional. The gist of the method: (§1)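 Male OFA rats dosed orally at 2 mg/kg. Sterol synthesis was labelled by ip [14C]mevalonate (370 kBq) for the final hour, giving 3 h or 8 h total exposure. Lens and liver lipids were extracted with isopropanol, separated by TLC, and cholesterol and MES radioactivity quantified by phosphorimaging. Cholesterol inhibition is relative to vehicle-treated rats, and MES as % of BIBB 515-treated rats (100%).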

In series [2] the test system is Rattus norvegicus. Kind of series: Inhibition of neosynthetized cholesterol synthesis in OFA rat liver at 2 mg/kg, po after 3 hrs. It is filed as functional. The gist of the method:
as §1

A further series addresses T1, Lanosterol synthase (Homo sapiens, UniProt P48449).
T1 sequence (P48449 whole entry): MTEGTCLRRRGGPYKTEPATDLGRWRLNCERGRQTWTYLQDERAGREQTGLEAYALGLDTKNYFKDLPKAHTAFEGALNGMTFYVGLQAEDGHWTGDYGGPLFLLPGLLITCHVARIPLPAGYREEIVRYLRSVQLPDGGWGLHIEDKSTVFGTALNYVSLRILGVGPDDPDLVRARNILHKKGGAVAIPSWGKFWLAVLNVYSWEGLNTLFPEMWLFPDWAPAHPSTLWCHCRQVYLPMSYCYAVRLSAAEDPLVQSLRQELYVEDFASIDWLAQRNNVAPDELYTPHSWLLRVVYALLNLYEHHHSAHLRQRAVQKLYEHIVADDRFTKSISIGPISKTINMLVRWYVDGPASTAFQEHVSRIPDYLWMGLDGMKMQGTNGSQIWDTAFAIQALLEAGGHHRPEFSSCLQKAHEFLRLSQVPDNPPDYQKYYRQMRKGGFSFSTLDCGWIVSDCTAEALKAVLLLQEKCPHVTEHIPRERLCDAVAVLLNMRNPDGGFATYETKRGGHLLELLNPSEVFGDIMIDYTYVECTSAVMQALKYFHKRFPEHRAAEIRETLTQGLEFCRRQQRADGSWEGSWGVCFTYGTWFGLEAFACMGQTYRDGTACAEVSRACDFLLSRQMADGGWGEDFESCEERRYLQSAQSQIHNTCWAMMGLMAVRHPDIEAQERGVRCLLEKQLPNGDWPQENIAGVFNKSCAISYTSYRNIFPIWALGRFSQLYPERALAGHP
As to the kind of experiment: Inhibition of 2,3-oxidosqualene-lanosterol cyclase. In outline: (§2)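 HepG2 cells were incubated 24 h with compound in BME with 10% fetal calf serum, then labelled with [14C]mevalonate (7.4 kBq). Lipids were extracted with heptane/isopropanol and separated by TLC. [14C]cholesterol, MES and DES were identified against standards and quantified by phosphorimaging, scoring cholesterol synthesis inhibition together with MES/DES formation.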

Series [3] is described as follows: Metabolic stability in rat liver microsomes assessed as intrinsic clearance […]. It is filed as ADME, Microsome.
The target of series [4] is T2, Lanosterol synthase (Homo sapiens) (UniProt P48449).
T2 sequence (whole entry): T1 sequence (P48449 whole entry)
As to the kind of experiment: Inhibition of 2,3-oxidosqualene-lanosterol cyclase at 200 nM. In outline:
as §2

Series [5] can be described thus: Biodistribution in OFA rat eyes at 1 mg/kg, iv after 2 hrs. It is filed as ADME, organism-based. Details: dose 1 mg/kg, route intravenous. The conditions noted are these: eye, read-out: Drug uptake. In outline:
(§3)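 OFA rats (n = 10) dosed 1 mg/kg by iv bolus via penis vein in 10% DMA/90% PEG200. Plasma and tissue homogenates in borate buffer 0.1 M pH 11.5 were extracted with ethyl ether and analysed by LC. Plasma AUC was computed over 0–6 h.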

Series [6] deals with Rattus norvegicus. Kind of series: Induction of neosynthetized 2,3 mono-epoxysqualene synthesis in OFA rat liver at 2 mg/kg, po after 8 hrs relative to BIBB 515. In kind it is functional. The gist of the method:
as §1

Series [7] concerns Rattus norvegicus. As to the kind of experiment: Ocular toxicity in Sprague-Dawley rat assessed as opacification of anterior lens at 30 mg/kg, po administered once daily for 21 days. It is filed as organism-based, Lens of camera-type eye. Details: dose 30 mg/kg, route oral. As to conditions: in vivo, 504 h. In outline: (§4)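 Sprague–Dawley rats (male and female, n = 3) were dosed orally once daily for 21 days. Anterior lens opacification was scored from 0 to 6 (4 marked, 5 very marked, 6 severe), with histological examination of the eye.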

Series [8] deals with Rattus norvegicus. Kind of series: Induction of neosynthetized 2,3 mono-epoxysqualene synthesis in OFA rat lens at 2 mg/kg, po after 3 hrs relative to BIBB 515. In kind it is functional, Lens of camera-type eye. In outline:
as §1

Series [9] can be described thus: Biodistribution in OFA rat eyes at 1 mg/kg, iv after 6 hrs. It is filed as ADME, organism-based. On the set-up: dose 1 mg/kg, route intravenous. The conditions noted are these: eye, read-out: Drug uptake. In outline: as §3
Series [10] deals with Rattus norvegicus. As to the kind of experiment: Induction of neosynthetized 2,3 mono-epoxysqualene synthesis in OFA rat lens at 2 mg/kg, po after 8 hrs relative to BIBB 515. It is filed as functional, Lens of camera-type eye. The gist of the method: as §1
Series [11] concerns Rattus norvegicus. Kind of series: Inhibition of neosynthetized cholesterol synthesis in OFA rat lens at 2 mg/kg, po after 3 hrs. The conditions noted are these: Lens of camera-type eye. It is filed as functional. In outline:
as §1

In series [12] the test system is Rattus norvegicus. As to the kind of experiment: Inhibition of neosynthetized cholesterol synthesis in OFA rat liver at 2 mg/kg, po after 8 hrs. In kind it is functional. In outline:
as §1

Series [13] in a line: AUC (0 to 6 hrs) in OFA rat at 1 mg/kg, iv. It is filed as ADME, organism-based. Details: time < 6 hr, dose 1 mg/kg, route intravenous. As to conditions: plasma. The gist of the method:
as §3

Series [14] in a line: Biodistribution in OFA rat liver at 1 mg/kg, iv after 6 hrs. As to conditions: read-out: Drug uptake. It is filed as ADME, organism-based. On the set-up: dose 1 mg/kg, route intravenous. The gist of the method: as §3
For series [15], the system named is Rattus norvegicus. Kind of series: Inhibition of 2,3-oxidosqualene-lanosterol cyclase in male Sprague-Dawley rat assessed as 2,3 mono-epoxysqualene appearance in liver at 30 mg/kg, po administered once daily for 21 days. It is filed as functional, organism-based. On the set-up: dose 30 mg/kg. The gist of the method:
(§5)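 Sprague–Dawley rats (3 per sex) were dosed orally once daily for 21 days. On day 21, 3 h after the last dose, rats were sacrificed and hepatic lipids extracted and separated by TLC. MES was visualised with 5% phosphomolybdic acid in isopropanol, and MES mass quantified by densitometry.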

Series [16] is described as follows: Biodistribution in OFA rat liver at 1 mg/kg, iv after 2 hrs. It is filed as ADME, organism-based. Details: dose 1 mg/kg, route intravenous. The conditions noted are these: read-out: Drug uptake. In outline:
as §3

Series [17] relates to Rattus norvegicus. As to the kind of experiment: Inhibition of 2,3-oxidosqualene-lanosterol cyclase in male Sprague-Dawley rat assessed as 2,3 mono-epoxysqualene appearance in liver at 2 mg/kg, po administered once daily for 21 days. On the set-up: dose 2 mg/kg. In kind it is functional, organism-based. In outline:
as §5

Series [18] concerns Rattus norvegicus. As to the kind of experiment: Inhibition of 2,3-oxidosqualene-lanosterol cyclase in female Sprague-Dawley rat assessed as 2,3 mono-epoxysqualene appearance in liver at 30 mg/kg, po administered once daily for 21 days. In kind it is functional, organism-based. On the set-up: dose 30 mg/kg. The gist of the method:
as §5

In series [19] the test system is Rattus norvegicus. As to the kind of experiment: Inhibition of 2,3-oxidosqualene-lanosterol cyclase in female Sprague-Dawley rat assessed as 2,3 mono-epoxysqualene appearance in liver at 10 mg/kg, po administered once daily for 21 days. On the set-up: dose 10 mg/kg. In kind it is functional, organism-based. In outline:
as §5

The subject of series [20] is Rattus norvegicus. Kind of series: Inhibition of 2,3-oxidosqualene-lanosterol cyclase in female Sprague-Dawley rat assessed as 2,3 mono-epoxysqualene appearance in liver at 2 mg/kg, po administered once daily for 21 days. Details: dose 2 mg/kg. In kind it is functional, organism-based. In outline: as §5
Series [21] concerns Rattus norvegicus. Kind of series: Ocular toxicity in Sprague-Dawley rat assessed as opacification of anterior lens at 2 mg/kg, po administered once daily for 21 days. As to conditions: in vivo, 504 h. Details: dose 2 mg/kg, route oral. In kind it is organism-based, Lens of camera-type eye. In outline: as §4
In series [22] the test system is Rattus norvegicus. As to the kind of experiment: Inhibition of neosynthetized cholesterol synthesis in OFA rat lens at 2 mg/kg, po after 8 hrs. It is filed as functional. As to conditions: Lens of camera-type eye. In outline: as §1
Series [23] has as its system Rattus norvegicus. As to the kind of experiment: Inhibition of 2,3-oxidosqualene-lanosterol cyclase in male Sprague-Dawley rat assessed as 2,3 mono-epoxysqualene appearance in liver at 10 mg/kg, po administered once daily for 21 days. In kind it is functional, organism-based. On the set-up: dose 10 mg/kg. The gist of the method: as §5

For `O=S(=O)(c1ccc(Cl)cc1)N1CCN(Cc2ccc(-c3ccncc3)cc2)CC1`, in the series with Rattus norvegicus [1], the Activity was 45%. In the series with Rattus norvegicus [2], this compound came in with an inhibition in vivo at 2 mg/kg of 66%. Moreover, the IC50 at Lanosterol synthase turned out to be 13 nM. Moreover, the CLint scaled in [3] was found to be 1.3 mL/min/g.

`Clc1ccc(CN2CCN(Cc3ccc(-c4ccncc4)cc3)CC2)cc1`: the IC50 at Lanosterol synthase amounted to 316 nM.

On to `O=C(c1ccc(Cl)cc1)N1CCN(Cc2ccc(-n3cccn3)cc2)CC1`, for which, in series [4], the outcome was inactive.

Consider `O=S(=O)(c1ccc(Cl)cc1)N1CCN(Cc2cccc(-c3ccncc3)c2)CC1`, for which, on Lanosterol synthase, the IC50 came out at 500 nM.

Take `CN(C)Cc1cccc(-c2ccc(CCNS(=O)(=O)c3ccc(C#N)cc3)cc2)c1`: the outcome in [4] was inactive.

In the case of `Cc1nc(-c2ccc(CN3CCN(C(=O)c4ccc(Cl)cc4)CC3)cc2)no1`, the result in [4] was inactive.

`CN(C)Cc1ccc(CN2CCN(C(=O)c3ccc(Cl)cc3)CC2)cc1` came in with an IC50 against Lanosterol synthase of 40 nM.

Regarding `O=C(N1CCN(Cc2ccc(-n3ccnc3)cc2)CC1)C(F)(F)F`, the result in [4] was inactive.

On to `O=C(c1ccc(Cl)cc1)N1CCN(Cc2ccc(-n3ccnc3)cc2)CC1`, for which the figures for the concentration at 2 h in [5] and in series [16] were 65 ng/g and 2010 ng/g, respectively. Besides, the Activity was 85% with Rattus norvegicus [6]; “Toxic” with Rattus norvegicus [7]; 104% with Rattus norvegicus [8]; 156% in the series on Rattus norvegicus [1]; 51% in the series with Rattus norvegicus [10]; “Toxic” with Rattus norvegicus [15]. The Activity entry in the series with Rattus norvegicus [17] is “Non-toxic”; in the series on Rattus norvegicus [18], “Toxic”; with Rattus norvegicus [19], “Toxic”; in the series on Rattus norvegicus [20], “Toxic”; in the series with Rattus norvegicus [21], “Non-toxic”; with Rattus norvegicus [23], “Toxic”. Further, the inhibition in vivo at 2 mg/kg in the series on Rattus norvegicus [2] worked out at 85%; in the series with Rattus norvegicus [11] it was 76%; in the series with Rattus norvegicus [12] it was 20%; with Rattus norvegicus [22], 0%. Further, the concentration at 6 h in series [9] is less than 10 ng/g; in series [14] it was 660 ng/g. Also, inhibition against Lanosterol synthase was half-maximal at 32 nM (IC50). Besides, the AUC(0-t) at 6 h in series [13] amounted to 534 ng·h/mL. In addition, the CLint scaled in series [3] amounted to 0.2 mL/min/g.

With `Cn1cc(-c2ccc(CN3CCN(C(=O)c4ccc(Cl)cc4)CC3)cc2)cn1`, the outcome in series [4] was inactive.

As usually defined, the inhibition in vivo is the change of the read-out against control, counted positive when it falls. High values mean a strong effect, low ones a weak effect. The IC50 is the concentration that gives 50% inhibition. Read a low IC50 as greater potency in that assay. By CLint scaled is commonly meant a measure of how fast metabolising enzymes remove a compound, apart from limits set by blood flow. For orientation: AUC(0-t) means the area under the concentration-time curve up to a stated or last time point. Higher therefore signals more exposure.
